# Most compounds without a hit are left out; they make up all but 1.6% or so of the library.
# Rpn11 inh: Rpn11 (human) deubiquitinase inhibition; AID 588493; 0.59% of 360,000 active; human 26S proteasome, Ub4-pepOG fluorescence polarization; 20S core pre-blocked with epoxomicin; calls only at 20 µM;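 active means inhibition at 20 µM, scaled to each plate's controls, above about 33%, limit read from the data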
# PKA-R2B activ: PKA-R2B complex activation. activation, % at 11.4 µM. P22694+P31323. AID 504700. PKA-R2B holoenzyme dissociation, Cy5-IP20 fluorescence polarization; R2B truncated from residue 108, S112A mutant; 0% DMSO only, 100% 113 µM cGMP. 0.079% of 340,000 active;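 active means activation above a cutoff set at the mean over all compounds plus 3 SD, cut at about 18% in these data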;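 further: higher means more holoenzyme dissociation and a rise in polarization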
# CSN inh: CSN deneddylation inhibition; Q92905; Purified CSN, SCF-Nedd8-OG deneddylation, fluorescence polarization; inhibition, % at 12.5 µM; 0.38% of 360,000 active;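 active means pattern-corrected inhibition above about 35%, with an unprinted fluorescence ratio check between 0.5 and 1.5, limit read from the data, passing the limit was not always enough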
#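 Assay system: Purified human Csn5 enzyme expressed in HEK293T cells | Amount: Enzyme 0.24 nM | Measured by: Fluorescence polarization readout | Medium: Tris/NaCl/DTT buffer, pH 7.5 | Compound dosing: One concentration, 12.5 µM, 0.25% DMSO | Times: 90 min incubation of compound, enzyme and substrate at room temperature | Control set: no-enzyme wells high, enzyme-with-substrate wells low | Read-out: % inhibition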
# PKA-R1A activ: activators of PKA-R1A complex | activation, % at 11.4 µM | PKA-R1A dissociation, Cy5-IP20 fluorescence polarization; scaled: DMSO 0%, 113 µM cGMP 100% | 0.083% of 340,000 active;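 active means percent activation above the mean of all tested compounds plus 3 SD, cut at about 19% in these data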;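 further: higher means more PKAc released from R1A so a rise in polarization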
# HNF4A DNA FP: change in binding of human HNF4 alpha to DNA | P41235 | HNF4a-FITC DNA binding, fluorescence polarization, 1 h | activity change, % at 10 µM | 0.3% of 360,000 active; in the data active means activity change above about 30%, passing the limit was not always enough
# TPT1 inhibitor: blocks Candida albicans tRNA 2'-phosphotransferase; 0.81% of 300,000 active; inhibition, % at 5 µM; AID 1962; recombinant caTPT1, FP RNA substrate dephosphorylation;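 active means inhibition above the mean of all tested compounds plus 3 SD, set per screening campaign, cut at about 24% in these data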
# caTPT1 confirm: confirmation of Candida albicans TPT1 inhibitors | shares compounds with TPT1 inhibitor | recombinant caTPT1, fluorescence polarization, RNase T1 coupled | inhibition, % at 5 µM | 74% of 2,400 active | AID 2149;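 active means inhibition above the primary screen limit, the mean inhibition of all tested compounds plus 3 SD, cut at about 25% in these data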
# RNase T1 inh: blocks Aspergillus oryzae RNase T1, a TPT1 counter-screen; shares compounds with TPT1 inhibitor; RNase T1 cleavage, fluorescence polarization, 1536-well; inhibition, % at 5 µM; 83% of 2,400 active; AID 2153;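 active means inhibition above the solvent-only control well mean plus 3 SD, limit set per screening run, cut at about 23% in these data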;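 further: inhibitors block cleavage so intact labeled substrate keeps polarization high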
# CSN5 deneddyl: validation of inhibitors of human CSN-mediated cullin deneddylation. shares compounds with CSN inh. Csn5 deneddylation of SCF-Nedd8OG, fluorescence polarization, 90 min. inhibition, % at 16.6 µM. 62% of 540 active. AID 720654; in the data active means inhibition above about 50%
# MMP2 cntr CSN: MMP-2 (human) inhibition, counter-screen for CSN hits; shares compounds with CSN inh; recombinant MMP-2, FRET substrate fluorescence, 60 min; inhibition, % at 16.6 µM; 33% of 540 active; AID 720655;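 active means corrected plate-normalized z-score of 5 or more, or -5 or less, or inhibition of 15% or more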
# Target sequence (P08253 whole entry, looked up): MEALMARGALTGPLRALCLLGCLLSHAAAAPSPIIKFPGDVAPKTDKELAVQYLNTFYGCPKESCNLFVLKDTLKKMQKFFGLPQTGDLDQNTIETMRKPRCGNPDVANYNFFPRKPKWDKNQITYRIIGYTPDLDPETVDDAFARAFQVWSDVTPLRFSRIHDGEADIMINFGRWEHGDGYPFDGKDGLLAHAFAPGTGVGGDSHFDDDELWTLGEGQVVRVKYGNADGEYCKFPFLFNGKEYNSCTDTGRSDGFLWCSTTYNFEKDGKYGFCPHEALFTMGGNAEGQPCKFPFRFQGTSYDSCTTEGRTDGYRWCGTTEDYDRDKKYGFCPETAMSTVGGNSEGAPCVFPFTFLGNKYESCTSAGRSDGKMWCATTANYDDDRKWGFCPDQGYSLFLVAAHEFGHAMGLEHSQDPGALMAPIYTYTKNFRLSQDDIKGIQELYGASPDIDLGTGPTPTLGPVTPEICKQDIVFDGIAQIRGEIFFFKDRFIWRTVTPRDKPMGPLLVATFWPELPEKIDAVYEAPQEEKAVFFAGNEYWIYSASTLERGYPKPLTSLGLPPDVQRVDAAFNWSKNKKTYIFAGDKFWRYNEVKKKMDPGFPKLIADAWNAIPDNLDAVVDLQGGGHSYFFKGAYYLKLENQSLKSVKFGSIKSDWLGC
# Thrombin counter: thrombin (bovine) inhibition, counter-screen for CSN hits | AID 720656 | bovine thrombin cleavage of Ub4-pepOG, fluorescence polarization | shares compounds with CSN inh | inhibition, % at 16.6 µM | 49% of 540 active;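 active means inhibition at or above a set limit, with a fluorescence interference ratio between 0.5 and a set maximum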
# HNF4A confirm: change in binding of human HNF4 alpha to DNA, retest; activity change, % at 12.5 µM; shares compounds with HNF4A DNA FP; 99% of 210 active; HNF4A-FITC DNA binding, fluorescence polarization, 1 h; call rule not given here
# A number is an active result; - = inactive; . = not tested or not shown.
SMILES,Rpn11 inh,PKA-R2B activ,CSN inh,PKA-R1A activ,HNF4A DNA FP,TPT1 inhibitor,caTPT1 confirm,RNase T1 inh,CSN5 deneddyl,MMP2 cntr CSN,Thrombin counter,others
CCc1ccccc1N1C(=O)/C(=C/c2ccc(N3CCN(C)CC3)o2)C(=O)NC1=S,.,-,128,-,55,106,142,138,-,-,77,
O=C1NC(=O)N(Cc2ccc(F)cc2)C(=O)/C1=C\C=C\c1ccco1,.,-,99,-,-,90,48,63,73,-,17,
O=C(c1ccccc1)c1ccccc1N=Cc1c(O)[nH]c(=O)[nH]c1=O,-,-,-,-,-,-,.,.,.,.,.,
O=C1NC(=O)N(Cc2ccccc2Cl)C(=O)/C1=C/N1CCOCC1,.,-,-,-,37,40,47,60,.,.,.,HNF4A confirm=54
OC1/C(=C/c2ccccc2C(F)(F)F)N2CCC1CC2 (stereo unspecified),-,-,-,-,-,-,.,.,.,.,.,
O=c1c2ccccc2nc(/C=C/c2ccccc2)n1-c1ccccc1O,-,-,-,-,-,-,.,.,.,.,.,
Cc1cc(C)cc(N2C(=O)NC(=O)/C(=C\C=C\c3ccco3)C2=O)c1,-,-,59,-,-,47,45,62,59,-,24,
CC(C)c1ccc(N2C(=O)NC(=O)/C(=C/C=C/c3ccco3)C2=O)cc1,.,-,135,-,66,102,70,72,-,-,52,
O=C1NC(=O)N(c2ccc3c(c2)OCO3)C(=O)/C1=C\c1ccc(N2CCCCC2)o1,.,-,89,-,-,126,148,145,138,-,-,
COC(=O)C1=C(c2ccc(OC)c(OC)c2)C[C@@H]2CC[C@H]1N2C(=O)N1CCCC1,-,-,-,-,-,.,.,.,.,.,.,
O=C1CN=C(c2cc([N+](=O)[O-])ccc2Cl)c2cc([N+](=O)[O-])ccc2N1,-,-,-,-,-,-,.,.,.,.,.,
CCc1ccc(N2C(=O)NC(=O)/C(=C\C=C\c3ccco3)C2=O)cc1,.,-,86,-,-,58,51,68,-,-,-,
Cc1ccccc1C(=O)N1CC1C (stereo unspecified),-,-,-,-,-,.,.,.,.,.,.,
C=C(C)CSc1nnc([C@@H](N)Cc2ccccc2)o1,-,-,-,-,-,-,.,.,.,.,.,

# High-throughput results deposited in PubChem by several laboratories.
